Article PMC5624809 (Journal of the American Chemical Society, 2017)
Where two headings read alike, the source gives them in different places. Marks after values point to notes of the source that are not given here.

What was measured:
[1] = target: T1, antithrombin (AT) (Homo sapiens, UniProt P01008); test: AT-binding affinity analysis using isothermal titration calorimetry; details: for Binding affinity (Kd) to AT / Kd: ITC; for Kd: read-out: Binding affinity (Kd) to AT
[2] = system: FXa; test: in vitro inhibition of the activity of FXa; assay type: biochemical; details: for IC50: read-out: Anti-FXa activity (IC50)
[3] = target: T1, antithrombin (AT); details: cited from earlier work
[4] = system: FXa; details: cited from earlier work
[5] = target: T1, antithrombin (AT); details: read-out: Binding affinity (Kd) to AT; affinity coelectrophoresis; cited from earlier work
[6] = system: FXa; test: anti-FXa effect in a rat model; assay type: in vivo
In short: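 Anti-Xa activity measured at several time points after dosing, with a saline-treated group as control. Values are mean ± S.D. (n = 4). Each treated group was compared with control by two-tailed Student's t-test, with p < 0.05 flagged.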

T1 sequence (P01008 33-464): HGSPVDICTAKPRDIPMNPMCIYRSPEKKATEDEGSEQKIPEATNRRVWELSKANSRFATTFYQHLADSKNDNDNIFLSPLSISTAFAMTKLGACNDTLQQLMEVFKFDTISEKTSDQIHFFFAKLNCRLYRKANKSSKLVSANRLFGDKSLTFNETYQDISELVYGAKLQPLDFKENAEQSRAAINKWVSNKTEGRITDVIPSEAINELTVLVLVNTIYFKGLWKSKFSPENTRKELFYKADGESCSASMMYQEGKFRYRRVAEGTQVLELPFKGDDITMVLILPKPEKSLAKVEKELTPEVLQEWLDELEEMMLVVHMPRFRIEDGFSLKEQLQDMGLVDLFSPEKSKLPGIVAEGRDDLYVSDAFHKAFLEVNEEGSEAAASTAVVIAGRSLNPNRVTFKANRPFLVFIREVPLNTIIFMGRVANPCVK

GlcNS-GlcA-GlcNS-IdoA2S-GlcNS3S-IdoA2S-GlcNS-GlcA-pNP [Comp 4]
Binding affinity (Kd) to AT [1]: No binding ^c
Anti-FXa activity (IC50) [2]: No inhibition

O=C(O)[C@H]1O[C@@H](Oc2ccc([N+](=O)[O-])cc2)[C@H](O)[C@@H](O)[C@@H]1O[C@H]1O[C@H](COS(=O)(=O)O)[C@@H](O[C@@H]2O[C@@H](C(=O)O)[C@@H](O[C@H]3O[C@H](COS(=O)(=O)O)[C@@H](O[C@@H]4O[C@@H](C(=O)O)[C@@H](O[C@H]5O[C@H](COS(=O)(=O)O)[C@@H](O[C@@H]6O[C@H](C(=O)O)[C@@H](O[C@H]7O[C@H](COS(=O)(=O)O)[C@@H](O)[C@H](O)[C@H]7NS(=O)(=O)O)[C@H](O)[C@H]6O)[C@H](OS(=O)(=O)O)[C@H]5NS(=O)(=O)O)[C@H](O)[C@H]4OS(=O)(=O)O)[C@H](OS(=O)(=O)O)[C@H]3NS(=O)(=O)O)[C@H](O)[C@H]2OS(=O)(=O)O)[C@H](O)[C@H]1NS(=O)(=O)O [Comp 6, GlcNS6S-GlcA-GlcNS3S6S-IdoA2S-GlcNS3S6S-IdoA2S-GlcNS6S-GlcA-pNP]
AT binding (in words) [1]: high AT-binding affinity
Kd [1]: 5.6 ± 2.6 nM
anti-FXa activity (in words) [2]: displaying anti-FXa activity
IC50 [2]: 10.9 nM

O=C(O)C1OC(OC2C(COS(=O)(=O)O)OC(OC3C(C(=O)O)OC(OC4C(COS(=O)(=O)O)OC(OC5C(C(=O)O)OC(Oc6ccc([N+](=O)[O-])cc6)C(O)C5O)C(NS(=O)(=O)O)C4O)C(O)C3O)C(NS(=O)(=O)O)C2OS(=O)(=O)O)C(O)C(O)C1OC1OC(COS(=O)(=O)O)C(O)C(O)C1NS(=O)(=O)O (stereo not drawn) [IdoA-containing 6-mer, GlcNS6S-GlcA-GlcNS3S6S-IdoA-GlcNS6S-GlcA-pNP]
Kd ([3]; read-out: Binding affinity (Kd) to AT): 32.6 ± 5.3 nM
anti-FXa activity (in words) [4]: exhibited anti-FXa activity
IC50 ([4]; read-out: Anti-FXa activity (IC50)): 29.2 nM

GlcNS6S-GlcA-GlcNS3S6S-IdoA2S-GlcNS6S-GlcA-pNP [Comp 8*]
anti-FXa activity (in words) [2]: displayed anti-FXa activity
IC50 [2]: 9.1 nM
Kd [5]: 7 ± 2 nM

GlcNAc6S-GlcA-GlcNS3S6S-IdoA2S-GlcNS6S-IdoA2S-GlcNS6S-GlcA-pNP [Comp 11*]
IC50 [2]: 9.4 nM
Kd [5]: 8 ± 3 nM

O=C(O)C1OC(OC2C(COS(=O)(=O)O)OC(OC3C(C(=O)O)OC(OC4C(COS(=O)(=O)O)OC(OC5C(C(=O)O)OC(Oc6ccc([N+](=O)[O-])cc6)C(O)C5O)C(NS(=O)(=O)O)C4OS(=O)(=O)O)C(OS(=O)(=O)O)C3O)C(NS(=O)(=O)O)C2O)C(O)C(O)C1OC1OC(COS(=O)(=O)O)C(O)C(O)C1NS(=O)(=O)O (stereo not drawn) [Comp 2, GlcNS6S-GlcA-GlcNS6S-IdoA2S-GlcNS3S6S-GlcA-pNP]
Binding affinity (Kd) to AT [1]: No binding
Anti-FXa activity (IC50) [2]: No inhibition

GlcNS6S-GlcA-GlcNS6S-IdoA2S-GlcNS3S6S-IdoA2S-GlcNS6S-GlcA-pNP [Comp 5]
AT binding (in words) [1]: binds to AT tightly
Kd [1]: 5.1 ± 1.4 nM
anti-FXa activity (in words) [2]: strong anti-FXa activity
IC50 [2]: 7.7 nM
anti-FXa potency in vivo ([6]; within 30 min after the drug was administered): comparable anti-FXa potency to that of fondaparinux and compound 11*

O=C(O)[C@H]1O[C@@H](O[C@H]2[C@H](OS(=O)(=O)O)[C@@H](NS(=O)(=O)O)[C@@H](O[C@H]3[C@H](O)[C@@H](OS(=O)(=O)O)[C@H](O[C@H]4[C@H](OS(=O)(=O)O)[C@@H](NS(=O)(=O)O)[C@@H](O[C@H]5[C@H](O)[C@@H](O)[C@H](Oc6ccc([N+](=O)[O-])cc6)O[C@@H]5C(=O)O)O[C@@H]4COS(=O)(=O)O)O[C@H]3C(=O)O)O[C@@H]2COS(=O)(=O)O)[C@H](O)[C@@H](O)[C@@H]1O[C@H]1O[C@H](COS(=O)(=O)O)[C@@H](O)[C@H](O)[C@H]1NS(=O)(=O)O [Comp 3, GlcNS6S-GlcA-GlcNS3S6S-IdoA2S-GlcNS3S6S-GlcA-pNP]
anti-FXa activity (in words) [2]: strong anti-FXa activity
IC50 [2]: 11 nM

O=C(O)C1OC(OC2C(COS(=O)(=O)O)OC(OC3C(C(=O)O)OC(OC4C(COS(=O)(=O)O)OC(OC5C(C(=O)O)OC(Oc6ccc([N+](=O)[O-])cc6)C(O)C5O)C(NS(=O)(=O)O)C4O)C(OS(=O)(=O)O)C3O)C(NS(=O)(=O)O)C2OS(=O)(=O)O)C(O)C(O)C1OC1OC(COS(=O)(=O)O)C(O)C(O)C1NS(=O)(=O)O (stereo not drawn) [GlcA2S-containing 6-mer, GlcNS6S-GlcA-GlcNS3S6S-GlcA2S-GlcNS6S-GlcA-pNP]
Binding affinity (Kd) to AT [3]: No binding ^d
anti-FXa activity (in words) [4]: did not display anti-FXa activity

CO[C@H]1O[C@H](COS(=O)(=O)O)[C@@H](O[C@@H]2O[C@@H](C(=O)O)[C@@H](O[C@H]3O[C@H](COS(=O)(=O)O)[C@@H](O[C@@H]4O[C@H](C(=O)O)[C@@H](O[C@H]5O[C@H](COS(=O)(=O)O)[C@@H](O)[C@H](O)[C@H]5NS(=O)(=O)O)[C@H](O)[C@H]4O)[C@H](OS(=O)(=O)O)[C@H]3NS(=O)(=O)O)[C@H](O)[C@H]2OS(=O)(=O)O)[C@H](O)[C@H]1NS(=O)(=O)O [Fondaparinux, GlcNS6S-GlcA-GlcNS3S6S-IdoA2S-GlcNS6S-OMe, reference compound]
IC50 [2]: 12.2 nM
persistence of anti-FXa effect in vivo ([6]; time after administration): persisted after 8 hours
